Assay results taken from ChEMBL document CHEMBL3593239, “PABA/NO lead optimization: Improved targeting of cytotoxicity to glutathione S-transferase P1-overexpressing cancer cells” (Bioorg Med Chem, 2015).
One block for each compound: values may come before it. Activity calls are given as the source filed them. No cut-off for these calls is given here.

How the values were obtained:
[1] = Drug level in phosphate buffer treated with (Z)-3,3-dimethyl-1-(5-(4-(methylamino)benzoyloxy)-2,4-dinitrophenoxy)triaz-1-ene 2-oxide at 1 uM at pH 7.4 at 37 degC by HPLC trapping method in presence of GSH; assay type: physicochemical; details: pH 7.4, 1 µM
[2] = Drug level in phosphate buffer treated with (Z)-3,3-dimethyl-1-(5-(4-(methylamino)benzoyloxy)-2,4-dinitrophenoxy)triaz-1-ene 2-oxide at 1 uM at pH 7.4 at 37 degC after 1 to 30 mins by LC/MS-MS analysis; assay type: physicochemical; details: pH 7.4, 1 µM
[3] = Drug level in phosphate buffer treated with (Z)-3,3-dimethyl-1-(5-(4-(methylamino)benzoyloxy)-2,4-dinitrophenoxy)triaz-1-ene 2-oxide at 1 uM at pH 7.4 at 37 degC by HPLC trapping method; assay type: physicochemical; details: pH 7.4, 1 µM
[4] = target: T1, Glutathione S-transferase A1 (Homo sapiens, UniProt P08263); assay: Drug level in phosphate buffer assessed as GSTA1 (unknown origin)-mediated compound formation from nitric oxide retained pathway treated with (Z)-3,3-dimethyl-1-(5-(4-(methylamino)benzoyloxy)-2,4-dinitrophenoxy)triaz-1-ene 2-oxide at 1 uM at pH 7.4 at 37 degC after 30 mins by LC-MS/MS analysis in presence of GSH; assay type: ADME; details: pH 7.4, 0.5 h
T1 sequence (P08263 whole entry): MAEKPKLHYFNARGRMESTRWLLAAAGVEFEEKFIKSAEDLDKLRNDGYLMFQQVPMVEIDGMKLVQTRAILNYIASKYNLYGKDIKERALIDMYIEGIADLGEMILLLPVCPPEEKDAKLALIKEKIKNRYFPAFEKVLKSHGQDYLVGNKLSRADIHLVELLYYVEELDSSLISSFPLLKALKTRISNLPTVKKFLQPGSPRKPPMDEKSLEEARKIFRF
Method in brief: (§1)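 Products analysed by LC–MS. The ratio is the NO-release-pathway product over the NO-retained-pathway phenolic product.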

[5] = Stability of the compound in phosphate buffer assessed as first-order initial rate constant for hydrolysis at pH 7.4 at 37 degC by HPLC trapping method; assay type: physicochemical
HL-60 [6] = assay: Cytotoxicity against human HL60 cells assessed as growth inhibition after 72 hrs by MTT assay; assay type: functional, cell-based; details: HL-60, 72 h
Method in brief: (§2)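 HL-60 and U937 cells from ATCC, grown per supplier protocol, seeded and exposed to increasing concentrations for 72 h. Viability was read with a Promega assay run per the manufacturer's protocol. Six repeats per concentration, three independent experiments. IC50 derived by curve fitting.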

HL-60 [7] = assay: Induction of apoptosis in human HL60 cells assessed as activation of caspase 7 at >10 uM after 24 hrs by Western blot analysis; assay type: functional, cell-based
[8] = Stability of the compound in phosphate buffer assessed as first-order initial rate constant for hydrolysis at pH 7.4 at 25 degC by HPLC trapping method; assay type: physicochemical
[9] = target: T2, Glutathione S-transferase P (Homo sapiens, UniProt P09211); assay: Prodrug conversion in phosphate buffer assessed as GSTP1 (unknown origin)-mediated nitric oxide release at 1 uM at pH 7.4 at 37 degC after 1 to 30 mins by LC/MS-MS analysis; assay type: ADME; details: pH 7.4, 1 µM
T2 sequence (P09211 whole entry): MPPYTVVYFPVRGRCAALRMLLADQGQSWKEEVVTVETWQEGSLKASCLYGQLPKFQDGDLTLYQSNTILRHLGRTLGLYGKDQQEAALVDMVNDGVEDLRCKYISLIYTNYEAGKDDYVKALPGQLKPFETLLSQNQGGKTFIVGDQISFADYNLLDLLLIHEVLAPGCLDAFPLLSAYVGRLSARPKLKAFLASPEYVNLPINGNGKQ
Method in brief: (§3)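 Test compound at 1 µM reacted with 4 mM GSH containing 4 nM GSTP1 in 0.1 M phosphate, pH 7.4, at 37 °C. Products identified by LC–MS traces taken at 60 s and 30 min.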

[10] = target: T2, Glutathione S-transferase P; assay: Drug metabolism in phosphate buffer assessed as formation of GSTP1 (unknown origin)-mediated (Z)-1-(5-((R)-2-((S)-4-amino-4-carboxybutanamido)-3-(carboxymethylamino)-3-oxopropylthio)-2-cyano-4-nitrophenoxy)-3,3-dimethyltriaz-1-ene 2-oxide at 1 uM at pH 7.4 at 37 degC after 5 to 30 mins by LC-MS/MS analysis in presence of GSH; assay type: ADME; details: pH 7.4, 1 µM; method in brief: as §3
[11] = Stability of the compound in phosphate buffer assessed as pseudo-first order rate constant at pH 7.4 at 37 degC by HPLC trapping method in presence of GSH; assay type: physicochemical
HL-60 [12] = assay: Induction of SAPK/JNK phosphorylation in human HL-60 cells at 5 to 20 uM after 24 hrs by Western blot analysis
HL-60 [13] = assay: Induction of apoptosis in human HL60 cells assessed as cleavage of PARP at >10 uM after 24 hrs by Western blot analysis; assay type: functional, cell-based
[14] = target: T1, Glutathione S-transferase A1; assay: Drug metabolism in phosphate buffer assessed as ratio of GSTA1 (unknown origin)-mediated (S)-2-amino-5-((R)-1-(carboxymethylamino)-3-(2-cyano-5-hydroxy-4-nitrophenylthio)-1-oxopropan-2-ylamino)-5-oxopentanoic acid formation from nitric oxide release pathway to GSTA1 (unknown origin)-mediated (Z)-1-(2-cyano-5-hydroxy-4-nitrophenoxy)-3,3-dimethyltriaz-1-ene 2-oxide formation from nitric oxide retained pathway at 1 uM at pH 7.4 at 37 degC after 30 mins by LC-MS/MS analysis in presence of GSH; assay type: ADME; details: pH 7.4, 0.5 h; method in brief: as §1
U-937 = assay: Cytotoxicity against human U937 cells assessed as growth inhibition after 72 hrs by MTT assay; assay type: functional, cell-based; details: U-937, 72 h; method in brief: as §2
HL-60 [15] = assay: Induction of apoptosis in human HL60 cells assessed as activation of caspase 8 at >10 uM after 24 hrs by Western blot analysis; assay type: functional, cell-based
[16] = Drug level in phosphate buffer treated with (Z)-1-(2-cyano-5-(4-(methylamino)benzoyloxy)-4-nitrophenoxy)-3,3-dimethyltriaz-1-ene 2-oxide at 1 uM at pH 7.4 at 37 degC after 30 secs by LC-MS analysis in presence of GSH; assay type: physicochemical; details: pH 7.4, 0.5 min
[17] = target: T2, Glutathione S-transferase P; assay: Drug level in phosphate buffer assessed as GSTP1 (unknown origin)-mediated compound formation treated with (Z)-1-(2-cyano-5-(4-(methylamino)benzoyloxy)-4-nitrophenoxy)-3,3-dimethyltriaz-1-ene 2-oxide at 1 uM at pH 7.4 at 37 degC after 5 to 30 mins by LC-MS/MS analysis in presence of GSH; assay type: ADME; details: pH 7.4, 1 µM; method in brief: as §3
[18] = Half life of the compound in phosphate buffer at 1 uM at pH 7.4 at 37 degC by HPLC trapping method; assay type: ADME
Method in brief: (§4)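 Hydrolysis of compound at 1 µM final in 0.1 M phosphate buffer, pH 7.4, with 0.1% DMSO, run separately at 25 °C and 37 °C. Decomposition followed by HPLC, with products confirmed by LC–MS/MS. First-order rate constants were derived by initial-rate analysis.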

[19] = Half life of the compound in phosphate buffer at 1 uM at pH 7.4 at 25 degC by HPLC trapping method; assay type: ADME; method in brief: as §4
[20] = target: T1, Glutathione S-transferase A1; assay: Drug metabolism in phosphate buffer assessed as ratio of GSTA1 (unknown origin)-mediated (S)-2-amino-5-((R)-1-(carboxymethylamino)-3-(5-hydroxy-2,4-dinitrophenylthio)-1-oxopropan-2-ylamino)-5-oxopentanoic acid formation from nitric oxide release pathway to GSTA1 (unknown origin)-mediated (Z)-1-(5-hydroxy-2,4-dinitrophenoxy)-3,3-dimethyltriaz-1-ene 2-oxide formation from nitric oxide retained pathway at 1 uM at pH 7.4 at 37 degC after 30 mins by LC-MS/MS analysis in presence of GSH; assay type: ADME; details: pH 7.4, 0.5 h
Method in brief: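 GSTA1 (4 nM)-catalysed reaction of 1 µM compound with 4 mM GSH in 0.1 M phosphate buffer, pH 7.4, 37 °C. Products analysed by LC–MS. Value is the ratio of the NO-release-pathway product to the NO-retained-pathway phenol product.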

[21] = target: T2, Glutathione S-transferase P; assay: Drug level in phosphate buffer assessed as GSTP1 (unknown origin)-mediated compound formation treated with (Z)-1-(4-cyano-5-(4-(methylamino)benzoyloxy)-2-nitrophenoxy)-3,3-dimethyltriaz-1-ene 2-oxide at 1 uM at pH 7.4 at 37 degC after 1 to 30 mins by LC-MS/MS analysis in presence of GSH; assay type: ADME; details: pH 7.4, 1 µM; method in brief: as §3
[22] = target: T1, Glutathione S-transferase A1; assay: Drug level in phosphate buffer assessed as GSTA1 (unknown origin)-mediated compound formation from nitric oxide retained pathway treated with (Z)-1-(2-cyano-5-(4-(methylamino)benzoyloxy)-4-nitrophenoxy)-3,3-dimethyltriaz-1-ene 2-oxide at 1 uM at pH 7.4 at 37 degC after 30 mins by LC-MS/MS analysis in presence of GSH; assay type: ADME; details: pH 7.4, 0.5 h; method in brief: as §1

- Drug metabolism [1]: metabolite_detected
Compound: CN(C)/[N+]([O-])=N/Oc1cc(SC[C@H](NC(=O)CC[C@H](N)C(=O)O)C(=O)NCC(=O)O)c([N+](=O)[O-])cc1[N+](=O)[O-]

- Drug metabolism [2]: metabolite_detected
- Drug metabolism [1]: metabolite_detected
- Drug metabolism [3]: metabolite_detected
- Drug metabolism [4]: metabolite_detected
Compound: CN(C)/[N+]([O-])=N\Oc1cc(O)c([N+](=O)[O-])cc1[N+](=O)[O-]

- Drug metabolism [2]: metabolite_detected
Compound: N[C@@H](CCC(=O)N[C@@H](CSc1cc(SC[C@H](NC(=O)CC[C@H](N)C(=O)O)C(=O)NCC(=O)O)c([N+](=O)[O-])cc1[N+](=O)[O-])C(=O)NCC(=O)O)C(=O)O

- K [5]: 2.1 ×10⁻⁴ /s
- K [8]: 3.3 ×10⁻⁵ /s
- Drug metabolism [9]: metabolite_detected
- Drug metabolism [10]: metabolite_detected
- K [11]: 2.1 ×10⁻³ /s
- Ratio [14]: 1
Compound: CNc1ccc(C(=O)Oc2cc(O/N=[N+](\[O-])N(C)C)c(C#N)cc2[N+](=O)[O-])cc1
- IC50 (HL-60 [6]): 20 µM
- Activity (HL-60 [7]): Active
- Activity (HL-60 [12]): Active
- Activity (HL-60 [13]): Active
- IC50 (U-937): 15 µM
- Activity (HL-60 [15]): Active

- Drug metabolism [16]: metabolite_detected
- Drug metabolism [17]: metabolite_detected
Compound: CN(C)/[N+]([O-])=N/Oc1cc(SC[C@H](NC(=O)CC[C@H](N)C(=O)O)C(=O)NCC(=O)O)c([N+](=O)[O-])cc1C#N

Compound: CNc1ccc(C(=O)Oc2cc(O/N=[N+](\[O-])N(C)C)c([N+](=O)[O-])cc2[N+](=O)[O-])cc1
- K [5]: 5.7 ×10⁻⁴ /s
- half-life at 1 µM [18]: 0.333 h
- half-life at 1 µM [19]: 2 h
- K [8]: 9.6 ×10⁻⁵ /s
- Ratio [20]: 3
- Drug metabolism [9]: metabolite_detected
- K [11]: 11.8 ×10⁻³ /s

- Drug metabolism [21]: metabolite_detected
Compound: CNc1ccc(C(=O)Oc2cc(SC[C@H](NC(=O)CC[C@H](N)C(=O)O)C(=O)NCC(=O)O)c([N+](=O)[O-])cc2C#N)cc1

- Drug metabolism [16]: metabolite_detected
- Drug metabolism [22]: metabolite_detected
Compound: CN(C)/[N+]([O-])=N/Oc1cc(O)c([N+](=O)[O-])cc1C#N
